Screening data: PubChem BioAssay, several laboratories
Only some compounds are listed: those with a hit (about 1% of all), similar ones and a draw of the others.
T cell modulator – modulates CD8 T cell binding to vesicles | AID 2052 | response (vesicle binding), % at 7 µM | 2C CD8+ T cell-vesicle binding, flow cytometry; stronger effect = lower value | 330,000 tested, 0.068% active;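 active = response, share of CD8 T cells binding vesicles, and their 90th percentile fluorescence all below set limits, cut at about 80% in these data, passing the limit was not always enough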;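 note: values below 100% mean blocked vesicle binding to the CD8+ T cells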
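Material: 2C TCR transgenic mouse naive CD8+ T cells, MACS-purified. Also added: QL9-charged Drosophila Ld/ICAM-1/B7-1 vesicles. Timing: binding 1.5 h at 37 °C. Measured by: high-throughput flow cytometry with anti-B7-1 and anti-CD8 staining. Read-out: percent CD8+ FL2 mean versus row control. Controls: Unloaded micro-vesicles (low), QL9 vesicles with 0.7% DMSO (high).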
NLRP3 yeast inh – NALP3 inhibition in yeast. Yeast reconstituted NLRP3/ASC/caspase-1, beta-gal luminescence, 24 h. inhibition, % at 10 µM. 330,000 tested, 0.39% active. AID 2825;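 active = inhibition of 50% or more; inactive = inhibition below 50%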
Bfl-1 A1 inh – inhibitors of the anti-apoptotic protein A1, read as caspase activation; caspase activation, % (concentration not given with the values); MEF A1-2A-BIM cells, Caspase-Glo 3/7 luminescence, 3 h; percent of clofoctol response, vehicle zero; 330,000 tested, 0.066% active;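 active = over half of replicate activation scores above 10%, or exactly half above 10 with the replicate mean above 10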
NALP1 inh – NALP1 inhibition. S. cerevisiae NALP1/ASC/caspase-1 growth, X-gal OD620, 72 h. inhibition, % at 10 µM. 280,000 tested, 0.61% active. AID 2071; in the data active = inhibition mostly above about 24%, no sharp cut-off; inactive = mostly below about 32%
NALP3 yeast conf – NALP3 inhibition confirmation in yeast; shares compounds with NLRP3 yeast inh; yeast expressing human NALP3, luminescence; inhibition, % at 10 µM; 1,300 tested, 81% active; AID 435006; in the data active = inhibition above about 48%
Casp1-ASC yeast – counter-screen for NALP3 inhibitors: yeast caspase-1-ASC | shares compounds with NLRP3 yeast inh | inhibition, % at 10 µM | AID 488784 | 1,000 tested, 66% active | yeast expressing Caspase-1-ASC, luminescence counter screen
NALP3 yeast rt – yeast NALP3 inhibition, confirmed on retest | AID 488794 | 1,000 tested, 53% active | yeast expressing human NALP3, luminescence read-out | shares compounds with NLRP3 yeast inh | inhibition, % at 10 µM
Hits are given with their value; . = inactive; ? = inconclusive; / = no result shown. Cut-off read from the data, not from the text of the source, unless noted: active = inhibition above about 50%; inactive = the rest.

SMILES	T cell modulator	NLRP3 yeast inh	Bfl-1 A1 inh	NALP1 inh	NALP3 yeast conf	Casp1-ASC yeast	NALP3 yeast rt
O=C1c2cccc3c(Nc4ccccc4Cl)c([N+](=O)[O-])cc(c23)C(=O)N1CCO	.	54	.	.	71	56	56
CCCN(CCC)c1nc(-c2ccccn2)nc2ccccc12	.	50	.	.	76	/	/
CCN(CC)CCCN(C(=O)c1ccco1)c1nc(-c2ccc(Cl)cc2)cs1	.	51	.	.	54	.	.
O=S(=O)(c1ccc(Br)s1)N1CCN(CCc2ccccc2)CC1	.	61	.	/	63	.	.
CC(NC(=O)c1ccc(S(=O)(=O)NCc2ccco2)cc1)c1ccc(F)cc1 (stereo not given)	.	.	.	/	/	/	/
O=S(=O)(c1ccc(N2CCCC2)cc1)C(F)(F)F	.	56	.	.	59	59	.
CCOC(=O)CN1C(=O)C(CC)Oc2ccccc21 (stereo not given)	.	.	.	.	/	/	/
COc1ccc(C(=O)c2ccccc2)c(OCC(=O)NC2CC2)c1	.	52	.	.	70	/	/
COc1ccc(NC(=S)NC(=O)C2CCCCC2)cc1	.	.	.	.	/	/	/
Cc1ccc(OCC2Cn3c(nc4c3c(=O)[nH]c(=O)n4C)O2)cc1C (stereo not given)	.	.	.	.	/	/	/
CCCCN(CC)c1nc(-c2ccncc2)nc2ccccc12	.	.	.	.	/	/	/
Cc1[nH]c2ccccc2c1C(=O)COC(=O)c1ccc([N+](=O)[O-])s1	.	56	?	.	78	85	87
COCCN(CC(=O)NC1CCCCC1)C(=O)/C=C/C(=O)c1ccc(OC)cc1O	/	/	/	.	/	/	/
Cc1cnc(C(=O)Nc2ccc(F)c(F)c2)cn1	.	.	.	.	/	/	/
O=C(COc1ccc(Cl)cc1[N+](=O)[O-])NC1CCCCC1	.	53	.	.	.	58	.
CCN(CC(=O)Nc1ccc(OC)cc1)C(=O)CSCC(=O)Nc1cc(C)on1	.	.	.	/	/	/	/
COC(=O)c1ccccc1S(=O)(=O)N1CCC(C(=O)N2CCC2)CC1	.	.	.	/	/	/	/
Cc1cc(NC(=O)CSc2nc3c([nH]c4ccccc43)c(=O)n2-c2ccccc2F)no1	.	.	.	.	/	/	/
CCOc1c2ccoc2nc2c(OC)c(OC)ccc12	.	50	.	.	68	.	.
O=C(Nc1ccc(Cl)cc1)c1cccs1	.	60	.	/	77	55	65
Cc1ccc(-c2nc(S(=O)(=O)c3ccc(C)cc3)c(N(C)C)o2)cc1	.	71	.	.	66	82	62
COc1ccc(NC(=O)CN2C(=O)COc3ccccc32)cc1OC	.	.	.	.	/	/	/
C=CCOc1ccc(C(=O)c2ccccc2)c(OCC(=O)NC2(C#N)CCCC2)c1	.	.	.	.	/	/	/
NC(=S)N/N=C/c1ccccc1OCc1cccc(Cl)c1	.	56	.	.	67	58	.
Cn1c(SCc2nc(-c3ccc(Br)cc3)no2)nnc1-c1ccco1	.	58	.	.	71	61	.
SMILES	T cell modulator	NLRP3 yeast inh	Bfl-1 A1 inh	NALP1 inh	NALP3 yeast conf	Casp1-ASC yeast	NALP3 yeast rt
O=C1c2cccc([N+](=O)[O-])c2C(=O)N1CCO	.	.	.	.	/	/	/
CCc1sc(C(=O)N2CCc3ccccc32)cc1C	.	51	.	.	.	/	/
COc1ccc2nc(N3C(=O)CNC3=S)sc2c1	.	67	.	/	.	/	/
O=C(CCNC(=O)c1ccccc1)Nc1ccc(Cl)c(S(=O)(=O)N2CCCCC2)c1	.	.	.	/	/	/	/
CCN1C(=O)/C(=C/C=C2/SCCN2C)SC1=S	.	.	.	.	.	/	/
CC(=O)Nc1cccc(-c2cc(-c3c(Cl)cccc3Cl)no2)c1	.	52	.	/	.	53	52
C/C(CC(=O)Nc1cccc(Br)c1)=N\NC(=O)c1ccc(O)cc1O	.	.	.	.	/	/	/
CC(C)n1c(CN(C)Cc2ccccc2)nc2c1c(=O)n(C)c(=O)n2C	.	.	.	.	/	/	/
COc1ccc(OC)c(NC(=O)C2CCN(S(=O)(=O)c3ccc4c(c3)CC(C)N4C(C)=O)CC2)c1 (stereo not given)	.	.	.	.	/	/	/
O=C(NCc1ccc(F)cc1)c1cc(-c2cccs2)on1	.	51	.	.	69	.	.
CCOC(=O)c1c(NC(=O)CSc2nnnn2C)sc(C)c1C	.	.	.	.	/	/	/
COc1ccc(CCNC(=O)C/C(C)=N/NC(=O)c2cnccn2)cc1	.	.	.	.	/	/	/
CCCNC(=O)c1cc2cc([N+](=O)[O-])ccc2s1	.	52	.	.	.	.	.
Cc1ccn(-c2ccc(NC(=O)c3cccs3)cc2)n1	.	59	.	.	82	64	.
c1ccc2c(c1)ncn2CCOCCOCCn1cnc2ccccc21	.	.	.	.	/	/	/
CCCNc1nc(-c2ccccc2)c(C(=O)OCC)cc1C#N	.	.	.	.	/	/	/
CC(C)NC(=O)c1cc2cc([N+](=O)[O-])ccc2s1	.	.	.	.	/	/	/
C#C[C@]1(O)CC[C@H]2[C@@H]3CCc4cc(O)ccc4[C@H]3CC[C@@]21C	.	55	.	49	68	51	.
COc1cccc(CCN2CCC(CNS(=O)(=O)c3cc(-c4cc(C)no4)ccc3C)CC2)c1	.	.	.	.	/	/	/
CCOC(=O)c1cnc(-c2ccccc2O)nc1Cl	.	.	.	.	/	/	/
Cc1ccc(NC(=O)Cc2csc(-c3ccccc3)n2)cc1F	.	62	.	.	.	53	60
Cc1ccc(-c2nc(CS(=O)CC(=O)NCCCN3CCN(Cc4ccccc4)CC3)c(C)o2)cc1 (stereo not given)	.	.	.	.	/	/	/
COc1ccccc1/C=C/C(=O)N1CCN(S(=O)(=O)c2cc(C)ccc2C)CC1	.	.	.	/	/	/	/
Cn1cc(S(=O)(=O)N2CCCC2)cc1C(=O)NCCc1ccccc1	.	.	.	.	/	/	/
O=C(NCCCCc1ccccc1)c1cccc(Br)c1	.	53	.	.	69	57	.
SMILES	T cell modulator	NLRP3 yeast inh	Bfl-1 A1 inh	NALP1 inh	NALP3 yeast conf	Casp1-ASC yeast	NALP3 yeast rt
Cc1nc2c(-c3ccccc3)c(C)nn2c(C)c1CCC(=O)O	.	.	.	.	/	/	/
CCn1c(O)c(N=NC(=O)CNC(=O)/C=C/c2ccccc2)c2ccccc21	.	.	.	.	/	/	/
CC(C)(C)NC(=O)CN1CCC(O)(c2ccc3c(c2)OCO3)CC1	.	.	.	.	/	/	/
CCC1Oc2ccccc2N(Cc2ccccc2C)C1=O (stereo not given)	.	.	.	.	.	/	/
CCc1cc(Cn2nc(-c3ccccc3)cc2C(=O)NCc2cccc(Br)c2)on1	.	.	.	/	/	/	/
CCOC(=O)c1[nH]ncc1CN1CCCC(C(=O)c2ccc(OC)c(OC)c2)C1 (stereo not given)	.	.	.	.	/	/	/
CCCCOc1ccc2c(c1)C(=O)c1cc(O)ccc1-2	.	61	.	.	70	66	62
Cc1cc(N2CCCC2)ccc1/C=C1\NC(=S)N(C)C1=O	.	51	.	.	50	50	.
COC(=O)c1ccccc1OCC(=O)NC1CCCCC1	.	77	.	.	85	89	71
CC(C)(C)C1CCc2[nH]c3ccccc3c(=O)c2C1 (stereo not given)	.	72	.	.	94	72	77
